Screening data: PubChem, Sanford-Burnham Center for Chemical Genomics
LMPTP inh: LMPTP (human) inhibition; P24666; recombinant LMPTP-A, OMFP fluorogenic substrate, fluorescence intensity; inhibition, % at 20 µM; hit rate 0.22% among 360,000; AID 651560;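 active = compounds that cut the enzyme signal by at least half of the control window in the single-dose screen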;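 also: plate controls were DMSO wells with enzyme plus substrate for no effect and substrate without enzyme for full effect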
Target sequence (P24666 whole entry, looked up): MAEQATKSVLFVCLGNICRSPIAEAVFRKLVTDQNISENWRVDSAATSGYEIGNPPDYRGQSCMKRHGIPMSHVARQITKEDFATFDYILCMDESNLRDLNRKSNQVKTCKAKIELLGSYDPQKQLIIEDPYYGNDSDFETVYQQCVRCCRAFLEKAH
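Buffer or medium: Bis-Tris pH 6.0, DTT, detergent; Assay system: LMPTP-A enzyme; Quantity: 0.625 nM enzyme; Detection: endpoint fluorescence intensity; Times: 50 min dark incubation at room temperature; Controls: substrate-only low control, DMSO enzyme-plus-substrate high control; Doses: single 20 µM dose; Read-out: percent inhibition versus substrate-only and uninhibited controls; Reagent: 400 µM OMFP.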
SUMO1-SIM PPI: alters human SUMO1 binding to SIM partners; P63165; SUMO1 binding to a labelled peptide, TR-FRET, 1 h; inhibition, % at 20 µM; hit rate 0.33% among 360,000; AID 602429; in the data active = inhibition above about 37%
STEP inh: blocks human striatal-enriched tyrosine phosphatase. P54829. AID 588621. recombinant STEP, OMFP fluorogenic substrate, fluorescence. hit rate 0.25% among 360,000. inhibition, % at 20 µM;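 active = inhibition at 20 µM, scaled per plate between control wells, above about 37%, limit read from the data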;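 also: 0% = DMSO with enzyme and substrate and 100% = substrate only without enzyme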
Target sequence (P54829 whole entry, looked up): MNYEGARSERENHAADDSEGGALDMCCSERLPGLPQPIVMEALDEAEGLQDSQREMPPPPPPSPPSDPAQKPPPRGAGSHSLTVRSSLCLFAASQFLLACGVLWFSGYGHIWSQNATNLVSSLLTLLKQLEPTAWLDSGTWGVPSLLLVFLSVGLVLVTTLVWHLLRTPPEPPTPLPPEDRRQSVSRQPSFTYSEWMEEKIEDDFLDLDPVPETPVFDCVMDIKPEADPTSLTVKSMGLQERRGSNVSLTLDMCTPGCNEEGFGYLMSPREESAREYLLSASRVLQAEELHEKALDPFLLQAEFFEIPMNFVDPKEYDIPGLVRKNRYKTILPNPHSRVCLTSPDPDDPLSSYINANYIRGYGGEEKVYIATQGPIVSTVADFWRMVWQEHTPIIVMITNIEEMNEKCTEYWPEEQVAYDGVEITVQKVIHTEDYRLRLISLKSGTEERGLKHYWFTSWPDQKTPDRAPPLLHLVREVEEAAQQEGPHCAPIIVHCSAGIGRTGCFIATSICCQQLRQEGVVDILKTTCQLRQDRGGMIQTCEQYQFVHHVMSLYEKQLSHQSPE
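System: STEP (striatal-enriched tyrosine phosphatase) enzyme, cell-free; medium: Bis-Tris pH 6.0 buffer with DTT, detergent; dosing: 20 µM, 1% DMSO; times: reaction 20 min, ambient temperature; detection: fluorescence, 480/540 nm; read-out basis: normalized % inhibition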
Scp-1 inhibitor: Scp-1 (human) phosphatase inhibition | hit rate 0.88% among 340,000 | inhibition, % at 20 µM | Recombinant Scp1, phosphopeptide, malachite green phosphate absorbance | Q9GZU7;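 active = inhibition above about 50% at 20 µM, limit read from the data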;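 also: plate controls were DMSO wells with enzyme for no effect and wells lacking enzyme for full effect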
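Material – SCP-1 phosphatase catalytic domain, residues 76-261 · Buffer or medium – Acidic Tris acetate buffer with magnesium and detergent · Also added – Phospho 17-mer peptide substrate · Compound – single 20 µM dose, 1% DMSO · Times – 45 min room-temperature reaction, 5 min colour, 30 min stabiliser · Technique – Phosphate-binding colour reagent, absorbance read at 630 nm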
DNMT1 block: blocks human DNA methyltransferase DNMT1 | P26358 | DNMT1 molecular beacon, Hinp1I cleavage, fluorescence | inhibition (reported as % activation of signal), % at 10 µM | hit rate 0.83% among 360,000 | AID 588458; in the data active = inhibition above about 50%
Scp1 confirm: Scp-1 (human) inhibition, single-dose confirmed; shares compounds with Scp-1 inhibitor; recombinant SCP-1 catalytic domain, phosphate release, malachite green absorbance; inhibition, % at 20 µM; hit rate 61% among 2,500; AID 540281;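 also: plate controls were DMSO with enzyme for no effect and buffer wells lacking enzyme for full effect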
MG interference: colorimetric interference in Scp-1 counter-screen; shares compounds with Scp-1 inhibitor; Colorimetric interference counterscreen, malachite green absorbance 630 nm; 2,500 tested, under 10 active; AID 540313; apparent inhibition (interference), % at 20 µM;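 also: compounds added after enzyme reaction finished so only phosphate colour detection is probed; plate controls were DMSO wells with completed Scp-1 reaction for no effect and substrate wells lacking enzyme for full effect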
Scp1 DSF: Scp-1 (human) binding by thermal shift | shares compounds with Scp-1 inhibitor | Recombinant SCP1, Sypro Orange thermal shift Tm | thermal shift relative to vanadate control, % at 40 µM | hit rate 25% among 1,500;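 active = substances whose mean melting-temperature shift, as a percentage of the reference inhibitor's shift, reaches about 5.3%, limit read from the data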;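 also: 0% = Tm of DMSO wells and 100% = Tm with sodium orthovanadate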
DNMT1 inh conf: DNMT1 inhibition confirmation, single concentration. shares compounds with DNMT1 block. DNMT1 molecular beacon HinP1I cleavage, fluorescence. hit rate 8% among 2,300. AID 602385. inhibition, % at 10 µM;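 active = average inhibition of at least 30% in the single-concentration confirmation test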
Beacon interf: counter-screen for DNMT1 inhibitors: spectral interference | AID 602387 | shares compounds with DNMT1 block | activation (fluorescence interference), % at 10 µM | DNMT1 molecular beacon spectral interference counterscreen, fluorescence 485/520 | hit rate 1% among 2,300;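 active = activation of at least 30% at 10 µM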;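 also: DNMT1 catalytic domain with a HinP1I cleavage step and a FAM/dabcyl DNA beacon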
Numbers without * were called inactive. In the library only some 1.7% were active in any assay of this set; here they are far more common.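 The calls were made as follows, unless noted: active = inhibition of at least 30% at 20 µM; inactive = the rest.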

What do the screens show for `O=C(CN1C(=O)NC2(CCCC2)C1=O)OCc1cc(=O)n2cc(Br)ccc2n1`?
LMPTP inh: 13.6; SUMO1-SIM PPI: -23.7; STEP inh: -0.6; Scp-1 inhibitor: 54.9*; DNMT1 block: 58.5*; Scp1 confirm: 33.1*; MG interference: -9.0; Scp1 DSF: -9.6; DNMT1 inh conf: 5.5; Beacon interf: -1.3

How did Cc1ccc(NC(=O)CN2C(=O)N/C(=C/c3cc(C)n(-c4ccc(C(=O)O)cc4)c3C)C2=O)cc1 do in these assays?
LMPTP inh: 1.2; SUMO1-SIM PPI: -3.2; STEP inh: 9.9; Scp-1 inhibitor: 62.8*; DNMT1 block: 66.6*; Scp1 confirm: 54.1*; MG interference: -23.2; Scp1 DSF: 3.1; DNMT1 inh conf: 28.9; Beacon interf: 4.7

What do the screens show for `COc1ccc(S(=O)(=O)N(CC(=O)NCc2ccccn2)Cc2ccccc2)cc1`?
LMPTP inh: 0.4; SUMO1-SIM PPI: 4.9; STEP inh: -3.1; Scp-1 inhibitor: -4.9; DNMT1 block: 0.7

Results for CN(CC(=O)NNC(=O)Cc1ccccc1F)S(=O)(=O)c1ccc(Cl)cc1 ?
LMPTP inh: -1.3; SUMO1-SIM PPI: 0.0; STEP inh: -1.3; Scp-1 inhibitor: -5.7; DNMT1 block: 0.6

Results for O=C(N/N=C/c1ccc(-c2ccccc2C(=O)O)o1)c1cccs1 ?
LMPTP inh: 4.1; SUMO1-SIM PPI: 24.6; STEP inh: 4.7; Scp-1 inhibitor: 51.8*; DNMT1 block: 62.6*; Scp1 confirm: 70.8*; MG interference: -5.7; Scp1 DSF: 6.5*; DNMT1 inh conf: 8.8; Beacon interf: -0.2

Results for Cc1nc2sc3c(c2c(=O)[nH]1)CCC3 ?
LMPTP inh: -3.0; SUMO1-SIM PPI: 0.5; STEP inh: -1.8; Scp-1 inhibitor: 0.3; DNMT1 block: 0.1

Results for COc1ccc(N2Cc3cccc(C(=O)O)c3C2=O)cc1 ?
LMPTP inh: 6.7; SUMO1-SIM PPI: 15.5; STEP inh: 5.8; Scp-1 inhibitor: 81.5*; DNMT1 block: 87.2*; Scp1 confirm: 71.1*; MG interference: -10.1; Scp1 DSF: 0.4; DNMT1 inh conf: 14.6; Beacon interf: -0.7

How did Cc1ccc(NC(=O)CN2C(=O)N/C(=C/c3ccco3)C2=O)cc1 do in these assays?
LMPTP inh: 45.3; SUMO1-SIM PPI: -3.6; STEP inh: 5.0; Scp-1 inhibitor: 76.5*; DNMT1 block: 85.2*; Scp1 confirm: 18.0; MG interference: -19.5; DNMT1 inh conf: 2.2; Beacon interf: -2.1

Results for O=C(NCc1ccco1)c1ccc(S(=O)(=O)N2CCCCC2)cc1 ?
LMPTP inh: -1.7; SUMO1-SIM PPI: -1.1; STEP inh: -4.2; Scp-1 inhibitor: 3.3; DNMT1 block: 2.8

How did Cc1ccc(CN2CC(C(=O)NCC(=O)Nc3c(C)cccc3C)CC2=O)cc1 (configuration not stated) do in these assays?
LMPTP inh: -0.2; SUMO1-SIM PPI: 1.5; STEP inh: 2.4; Scp-1 inhibitor: -6.2; DNMT1 block: 4.0

Results for CCN(CC(=O)NCc1cccs1)C(=O)COc1cccc(C(F)(F)F)c1 ?
LMPTP inh: -0.6; SUMO1-SIM PPI: 7.0; STEP inh: -2.1; Scp-1 inhibitor: -7.5; DNMT1 block: -1.6

Results for Cc1ccc(/C=N/N2CCN(c3ccccn3)CC2)cc1 ?
LMPTP inh: 1.1; SUMO1-SIM PPI: -5.2; STEP inh: -1.5; Scp-1 inhibitor: -6.5; DNMT1 block: -1.1

What do the screens show for `CCS(=O)(=O)NC(=O)C1(C)CCN1C(=O)Cc1ccc(Cl)cc1Cl` (configuration not stated)?
LMPTP inh: -1.7; SUMO1-SIM PPI: 8.6; STEP inh: -0.4; DNMT1 block: 0.9

How did Cc1cc(C)c(C)c(S(=O)(=O)N[C@@H](C)C(=O)OCc2cc(=O)n3cc(Br)ccc3n2)c1C do in these assays?
LMPTP inh: 4.9; SUMO1-SIM PPI: -11.2; STEP inh: -1.2; Scp-1 inhibitor: 69.3*; DNMT1 block: 71.0*; Scp1 confirm: 65.4*; MG interference: -4.9; Scp1 DSF: 5.7*; DNMT1 inh conf: 2.6; Beacon interf: 2.4

Results for CN(C)/C=C1\C(=O)ON=C1c1ccccc1 ?
LMPTP inh: -0.8; SUMO1-SIM PPI: -3.7; STEP inh: -4.9; Scp-1 inhibitor: -3.1; DNMT1 block: 3.3

What do the screens show for `CCOc1ccc(C(C)=O)cc1N1C(=O)C2C3C=CC(C3)C2C1=O` (configuration not stated)?
LMPTP inh: -0.5; SUMO1-SIM PPI: 1.8; STEP inh: 4.5; Scp-1 inhibitor: 56.0*; DNMT1 block: 70.3*; Scp1 confirm: 31.4*; MG interference: -20.3; Scp1 DSF: -7.1; DNMT1 inh conf: 4.0; Beacon interf: 1.2

How did O=C(CCS(=O)(=O)c1ccc(Br)cc1)NCc1cccs1 do in these assays?
LMPTP inh: -1.0; SUMO1-SIM PPI: 5.4; STEP inh: 1.2; Scp-1 inhibitor: 86.7*; DNMT1 block: 58.7*; Scp1 confirm: 68.5*; MG interference: -10.4; Scp1 DSF: -13.1; DNMT1 inh conf: 3.1; Beacon interf: 1.3

Results for Cc1sc2ncnc(SCC(=O)NC(=O)NCc3ccco3)c2c1C ?
LMPTP inh: 13.0; SUMO1-SIM PPI: 3.8; STEP inh: 8.2; Scp-1 inhibitor: 57.3*; DNMT1 block: 69.3*; Scp1 confirm: 49.1*; MG interference: -12.3; Scp1 DSF: -7.0; DNMT1 inh conf: 2.4; Beacon interf: 2.2

What do the screens show for `Cc1ccc(C)c(SCC(=O)OCC(=O)c2ccco2)c1`?
LMPTP inh: 2.9; SUMO1-SIM PPI: 3.1; STEP inh: 1.8; Scp-1 inhibitor: 59.7*; DNMT1 block: 80.5*; Scp1 confirm: 68.6*; MG interference: -9.3; Scp1 DSF: 1.3; DNMT1 inh conf: 3.3; Beacon interf: 1.9

What do the screens show for `CSc1ccc(CCNS(=O)(=O)c2csc(C(N)=O)c2)cc1`?
LMPTP inh: 0.3; SUMO1-SIM PPI: 32.0; STEP inh: 0.2; Scp-1 inhibitor: -4.0; DNMT1 block: -2.0; Scp1 confirm: 5.1; MG interference: -1.6
